The subject of experiment [1] is Blood. Put plainly: Inhibition of A23187-induced TBX2 release in human whole blood at 10 uM. Type of experiment: functional.
The test system of experiment [2] is MC9. Put plainly: Inhibition of IgE-specific antigen-induced PGF2-alpha release in mouse MC9 cells at 1.0 uM.
The target of experiment [3] is T1, Cytosolic phospholipase A2 (Homo sapiens, UniProt P47712).
T1 sequence (P47712 whole entry): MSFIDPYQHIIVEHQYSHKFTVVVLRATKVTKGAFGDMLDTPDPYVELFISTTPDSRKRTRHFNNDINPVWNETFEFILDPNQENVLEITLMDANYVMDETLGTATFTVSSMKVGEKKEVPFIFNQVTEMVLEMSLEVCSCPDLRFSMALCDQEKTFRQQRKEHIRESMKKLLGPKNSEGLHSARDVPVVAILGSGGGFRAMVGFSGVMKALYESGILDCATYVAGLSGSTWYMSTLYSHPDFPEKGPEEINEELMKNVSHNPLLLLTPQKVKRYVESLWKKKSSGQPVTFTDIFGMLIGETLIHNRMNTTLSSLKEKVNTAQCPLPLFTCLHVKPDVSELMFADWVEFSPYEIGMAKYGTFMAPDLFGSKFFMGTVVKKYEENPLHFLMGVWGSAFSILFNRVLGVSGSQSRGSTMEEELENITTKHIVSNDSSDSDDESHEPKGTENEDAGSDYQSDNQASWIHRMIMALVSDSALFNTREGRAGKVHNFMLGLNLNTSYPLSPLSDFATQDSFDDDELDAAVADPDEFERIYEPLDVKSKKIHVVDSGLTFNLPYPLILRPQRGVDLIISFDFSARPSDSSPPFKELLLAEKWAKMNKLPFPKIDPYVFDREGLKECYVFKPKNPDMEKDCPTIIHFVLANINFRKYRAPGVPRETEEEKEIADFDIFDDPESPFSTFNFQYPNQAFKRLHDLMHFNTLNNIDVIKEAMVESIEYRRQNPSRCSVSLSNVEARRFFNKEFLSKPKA
As to the kind of experiment: Inhibition of human cytosolic PLA2alpha by GLU micelle assay. A digest of the protocol: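 Purified human cPLA2α with the substrate 7-hydroxycoumarinyl-γ-linolenate (GLU), presented in micelles containing a high concentration of detergent and lipid. IC50 is taken from at least two runs, each run the mean of duplicate assays.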

In experiment [4] the test system is MC9. As to the kind of experiment: Inhibition of IgE-specific antigen-induced LBT4 release in mouse MC9 cells at 1.0 uM.
In experiment [5] the test system is Blood. Put plainly: Inhibition of A23187-induced TBX2 release in Sprague-Dawley rat whole blood. Type of experiment: functional, tissue-based. A digest of the protocol: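 Rat whole blood is stimulated with calcium ionophore A23187, and thromboxane B2 is the read-out (cPLA2α- and COX-1-dependent). IC50 is taken from at least two runs, each run the mean of triplicate assays.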

Experiment [6] relates to MC9. As to the kind of experiment: Inhibition of arachidonic acid-induced PGF2-alpha release in mouse MC9 cells at 1.0 uM.

Where only a bound is given, the exact number is not on record here.

For `O=C(O)c1ccc(OCCc2c(CCNS(=O)(=O)CCn3cnnn3)n(C(c3ccccc3)c3ccccc3)c3ccc(Cl)cc23)cc1`, in the experiment with Blood [1], the inhibition at 10 µM is under 25%. Further, the figures for the inhibition at 1 µM in the experiment with MC9 [2], in the experiment on MC9 [4] and in the experiment on MC9 [6] were 19%, 59% and -5%, respectively. The IC50 in experiment [3] stood at 0.47 µM; in the experiment on Blood [5], 5.6 µM.

The values are drawn from ChEMBL document CHEMBL1140903, “Reactions of functionalized sulfonamides: application to lowering the lipophilicity of cytosolic phospholipase A2alpha inhibitors” (J Med Chem, 2009).
